Active and inactive are the calls of the source. The calls are words filed in the database; no cut-off is given here.
Columns and labels:
[1] = target: T1, Proteasome Macropain subunit MB1 (Homo sapiens, UniProt P28074); experiment: Inhibition of 20S proteasome beta5 subunit in human Jurkat cell lysate using Suc-LLVY-AMC as substrate pretreated for 30 mins followed by substrate addition and measured after 60 mins by fluorescence assay
T1 sequence (P28074 whole entry): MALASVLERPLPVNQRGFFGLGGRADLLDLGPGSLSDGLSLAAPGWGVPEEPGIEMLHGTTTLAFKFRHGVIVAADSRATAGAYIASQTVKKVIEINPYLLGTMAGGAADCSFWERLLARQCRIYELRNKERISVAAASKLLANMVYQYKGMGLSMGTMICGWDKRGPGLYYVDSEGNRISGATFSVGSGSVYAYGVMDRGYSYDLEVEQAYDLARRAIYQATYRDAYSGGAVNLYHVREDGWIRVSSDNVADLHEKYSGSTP
Outline: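 Lysate was preincubated with compound 30 min at 37 °C. 100 μM substrate solution was added: Suc-LLVY-AMC for β5, Suc-RLR-AMC for β2. IC50 by nonlinear regression, ±SD.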

MCF7 = experiment: Cytotoxicity against human MCF7 cells after 48 hrs by MTT assay; assay type: functional, cell-based; conditions: MCF7, 48 h
Outline: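 MCF7 cells plated at 4*10⁴ cells/mL and left overnight to adhere, then exposed to a concentration series for 48 h, with DMSO vehicle, untreated cells, and 100 μM phenylarsine oxide as controls. MTT (5 mg/mL stock in PBS) was added for 2 h at 37 °C. Formazan was dissolved in DMSO and OD read at 490 nm. The best three of quadruplicate wells were used; IC50 from nonlinear regression on normalized data, ±SD.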

MDA-MB-231 = experiment: Cytotoxicity against human MDA-MB-231 cells after 48 hrs by MTT assay; assay type: functional, cell-based; conditions: MDA-MB-231, 48 h
Outline: (§1)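 MTT viability after 48 h exposure to a concentration series; MDA-MB-231 seeded at 4*10⁴ cells/mL and adhered overnight, RPMI 8226 at 4*10⁵ cells/mL and dosed immediately. MTT (5 mg/mL in PBS) added, 2 h at 37 °C; formazan dissolved in DMSO (MDA-MB-231) or DMF/SDS pH<4 (RPMI 8226); OD 490 nm.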

RPMI-8226 = experiment: Cytotoxicity against human RPMI8226 cells after 48 hrs by MTT assay; assay type: functional, cell-based; conditions: RPMI-8226, 48 h; outline: as §1
[2] = target: T2, Proteasome Macropain subunit MB1 (Homo sapiens) (UniProt P28074); experiment: Inhibition of 20S proteasome beta5 subunit in human MCF7 cells using Suc-LLVY-AMC as substrate pretreated for 1 hr followed by compound washout and cell lysis prior to substrate addition measured after 1 hr by fluorescence assay; assay type: cell-based
T2 sequence (whole entry): T1 sequence (P28074 whole entry)
Outline: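 Adherent MCF7 (500,000 cells/mL, overnight, ~100% confluent) dosed 1 h at 37 °C, 5% CO₂; washed twice with PBS, lysed in HEPES/Triton buffer on ice 1 h; 15 min at 37 °C, then 100 μM Suc-LLVY-AMC 1 h at 37 °C; ex 360/em 480 nm. IC50 from best three of four biological replicates per concentration.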

[3] = target: T3, Proteasome subunit beta type-1 (Saccharomyces cerevisiae (strain ATCC 204508 / S288c) (Baker's yeast), UniProt P38624); experiment: Inhibition of yeast 20S proteasome beta1 subunit using fluorescent substrate pretreated for 30 mins followed by substrate addition and measured after 60 mins by fluorescence assay
T3 sequence (P38624 whole entry): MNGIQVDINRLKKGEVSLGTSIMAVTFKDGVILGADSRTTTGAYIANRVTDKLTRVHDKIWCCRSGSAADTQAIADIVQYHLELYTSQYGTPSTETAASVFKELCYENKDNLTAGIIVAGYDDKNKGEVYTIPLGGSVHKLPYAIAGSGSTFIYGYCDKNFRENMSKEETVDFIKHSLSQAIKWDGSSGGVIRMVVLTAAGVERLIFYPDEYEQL

[4] = target: T4, Proteasome subunit beta type-2 (Saccharomyces cerevisiae (strain ATCC 204508 / S288c) (Baker's yeast), UniProt P25043); experiment: Inhibition of yeast 20S proteasome beta2 subunit using SUC-RLR-AMC as substrate pretreated for 30 mins followed by substrate addition and measured after 60 mins by fluorescence assay
T4 sequence (P25043 whole entry): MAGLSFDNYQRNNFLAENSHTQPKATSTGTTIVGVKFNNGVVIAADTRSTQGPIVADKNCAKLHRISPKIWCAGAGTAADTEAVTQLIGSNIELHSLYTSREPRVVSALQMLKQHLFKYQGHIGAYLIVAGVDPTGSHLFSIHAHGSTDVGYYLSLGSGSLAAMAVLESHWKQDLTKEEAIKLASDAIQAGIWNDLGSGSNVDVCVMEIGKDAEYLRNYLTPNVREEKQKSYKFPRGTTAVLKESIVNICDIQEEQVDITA
Outline: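 Fluorogenic substrate was then added (100 μM Suc-RLR-AMC solution for β2) and incubated 60 min at 37 °C; cleavage read at ex 360/em 480 nm. IC50 from nonlinear regression on normalized data, ±SD.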

[5] = Inhibition of yeast 20S proteasome beta5 subunit using Suc-LLVY-AMC as substrate pretreated for 30 mins followed by substrate addition and measured after 60 mins by fluorescence assay; design: species or system Saccharomyces cerevisiae
Outline: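 Purified yeast 20S proteasome at 8 μg/mL preincubated with compound 30 min at 37 °C; then 100 μM Suc-LLVY-AMC for 60 min at 37 °C; cleaved-AMC fluorescence ex 360/em 480 nm. IC50 by nonlinear regression on normalized data, confirmed in at least technical triplicate, reported ± SD.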

[6] = target: T5, Proteasome subunit beta type-8 (Homo sapiens, UniProt P28062); experiment: Inhibition of human immunoproteasome beta5 subunit using Suc-LLVY-AMC as substrate pretreated for 30 mins followed by substrate addition and measured after 60 mins by fluorescence assay
T5 sequence (P28062 whole entry): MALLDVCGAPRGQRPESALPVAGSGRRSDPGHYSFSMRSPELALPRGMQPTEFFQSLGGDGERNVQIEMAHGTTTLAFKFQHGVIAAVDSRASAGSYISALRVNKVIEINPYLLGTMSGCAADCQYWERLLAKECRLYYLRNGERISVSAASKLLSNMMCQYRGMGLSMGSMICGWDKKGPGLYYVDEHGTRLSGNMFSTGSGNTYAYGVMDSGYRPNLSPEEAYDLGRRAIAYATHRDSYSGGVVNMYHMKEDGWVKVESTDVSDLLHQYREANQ

Row | SMILES | IC50 [1] [µM] | IC50 (MCF7) [µM] | IC50 (MDA-MB-231) [µM] | IC50 (RPMI-8226) [µM] | inhibition [2] | IC50 [3] [µM] | IC50 [4] [µM] | IC50 [5] [µM] | IC50 [6] [µM]
1 | CC[C@H](C)[C@@H]1C(=O)O[C@H]1C(=O)N[C@H](C(=O)N[C@H](C(=O)OCC1CCCCC1)C(C)C)C(C)C | 0.0187 | 4.62 | 3.22 | 0.303 |  |  |  |  | 
2 | CC[C@H](C)[C@@H]1C(=O)O[C@H]1C(=O)N[C@@H](Cc1ccccc1)C(=O)N[C@@H](Cc1ccccc1)C(=O)OCc1ccccc1 | 0.0116 | 6.25 | 5.21 | 1.18 |  |  |  |  | 
3 | CC[C@H](C)[C@@H]1C(=O)O[C@H]1C(=O)N[C@@H](CC(C)C)C(=O)N[C@H](C(=O)OCc1ccccc1)C(C)C | 0.005 | 2.46 | 1.45 | 2.24 | Active |  |  |  | 
4 | CC[C@H](C)[C@@H]1C(=O)O[C@H]1C(=O)N[C@H](C(=O)N[C@H](C(=O)OCc1ccc(OC)cc1)C(C)C)C(C)C | 0.0102 | 0.854 | 0.28 | 0.114 |  |  |  |  | 
5 | CC[C@H](C)[C@@H]1C(=O)O[C@H]1C(=O)N[C@@H](COCc1ccccc1)C(=O)N[C@H](C(=O)OCc1ccccc1)C(C)C | 0.0077 | 3.45 | 2.86 | 1.71 | Active |  |  |  | 
6 | CC[C@H](C)[C@@H]1C(=O)O[C@H]1C(=O)N[C@H](C(=O)N[C@@H](CC(C)C)C(=O)OCc1ccccc1)C(C)C | 0.0077 | 0.332 | 0.219 | 0.286 | Active |  |  |  | 
7 | C=CCCOC(=O)[C@@H](NC(=O)[C@@H](NC(=O)[C@@H]1OC(=O)[C@H]1[C@@H](C)CC)C(C)C)C(C)C | 0.0066 | 0.523 | 0.341 | 0.272 |  |  |  |  | 
8 | CC(C)[C@H](NC(=O)[C@@H]1OC(=O)[C@H]1C1CCCC1)C(=O)N[C@H](C(=O)OCc1ccccc1)C(C)C | 0.0129 | 50.6 | 28.2 | 2.35 | inactive |  |  |  | 
9 | CC[C@H](C)[C@@H]1C(=O)O[C@H]1C(=O)N[C@H](C(=O)N[C@H](C(=O)OCc1ccccc1)C(C)C)C(C)(C)C | 0.0228 | 2.29 | 0.699 | 0.748 | Active |  |  |  | 
10 | CC[C@H](C)[C@@H]1C(=O)O[C@H]1C(=O)N[C@H](C(=O)N[C@H](C(=O)OCc1ccc(Cl)cc1)C(C)C)C(C)C | 0.0082 | 0.918 | 0.312 | 0.085 |  |  |  |  | 
11 | CC[C@H](C)[C@@H]1C(=O)O[C@H]1C(=O)N[C@H](C(=O)N[C@H](C(=O)OCc1ccccc1)C(C)(C)C)C(C)C | 0.0098 | 1.14 | 1.91 | 1.75 | inactive |  |  |  | 
12 | CC[C@H](C)[C@@H]1C(=O)O[C@H]1C(=O)N[C@@H](Cc1ccccc1)C(=O)N[C@H](C(=O)OCc1ccccc1)C(C)C | 0.0078 | 6.95 | 3.76 | 2.61 | Active |  |  |  | 
13 | CC[C@H](C)[C@@H]1C(=O)O[C@H]1C(=O)N[C@H](C(=O)N[C@H](C(=O)OCc1ccccc1)C(C)(C)C)C(C)(C)C | 0.0359 | 1.91 | 0.673 | 1.22 |  |  |  |  | 
14 | CC[C@H](C)[C@@H]1C(=O)O[C@H]1C(=O)NCC(=O)N[C@H](C(=O)OCc1ccccc1)C(C)C | 0.0027 | 2.08 | 0.678 | 0.762 | Active |  |  |  | 
15 | CC(C)C[C@@H]1C(=O)O[C@H]1C(=O)N[C@H](C(=O)N[C@H](C(=O)OCc1ccccc1)C(C)C)C(C)C | 0.0197 | 55.3 | 30.3 | 33.5 | inactive |  |  |  | 
16 | CC(C)[C@H](NC(=O)[C@@H]1OC(=O)[C@H]1C1CCC1)C(=O)N[C@H](C(=O)OCc1ccccc1)C(C)C | 0.0132 | > 50 | > 50 | 37.2 | inactive |  |  |  | 
17 | C=CCOC(=O)[C@@H](NC(=O)[C@@H](NC(=O)[C@@H]1OC(=O)[C@H]1[C@@H](C)CC)C(C)C)C(C)C | 0.0094 | 0.353 | 0.275 | 0.088 |  | 0.779 | > 10 | 0.0195 | 0.0412
18 | CC(C)[C@H](NC(=O)[C@@H]1OC(=O)[C@H]1C1CC1)C(=O)N[C@H](C(=O)OCc1ccccc1)C(C)C | 0.0076 | > 100 | > 100 | 73.9 | inactive |  |  |  | 
19 | CC[C@H](C)[C@@H]1C(=O)O[C@H]1C(=O)N[C@H](C(=O)N[C@H](C(=O)OCC(C)C)C(C)C)C(C)C | 0.0088 | 0.664 | 0.317 | 0.095 |  |  |  |  | 
20 | CC[C@H](C)[C@@H]1C(=O)O[C@H]1C(=O)N[C@H](C(=O)N[C@H](C(=O)NCc1ccccc1)C(C)C)C(C)C | 0.0036 | 0.892 | 0.885 | 0.32 |  | 1.38 | 2.92 | 0.0054 | 
21 | CC[C@H](C)[C@@H]1C(=O)O[C@H]1C(=O)N[C@H](C(=O)N[C@H](C(=O)OC)C(C)C)C(C)C | 0.0159 | 0.427 | 0.312 | 0.268 |  |  |  |  | 
22 | CC(C)C[C@H](NC(=O)[C@H](CCc1ccccc1)NC(=O)CN1CCOCC1)C(=O)N[C@@H](Cc1ccccc1)C(=O)N[C@@H](CC(C)C)C(=O)[C@@]1(C)CO1 [CARFILZOMIB] |  | 0.0041 | 0.0044 | 0.0067 |  | > 1 | > 1 |  | 
23 | CC[C@H](C)[C@@H]1C(=O)O[C@H]1C(=O)N[C@H](C(=O)N[C@@H](Cc1ccccc1)C(=O)OCc1ccccc1)C(C)C | 0.0057 | 2.75 | 3.35 | 1.1 |  |  |  |  | 
